Reference: ChEMBL document CHEMBL1125644, “A new class of calcium antagonists. 2. Synthesis and biological activity of 11-[[4-[4-(4-fluorophenyl)-1-piperazinyl]butyryl]amino]-6,11- dihydrodibenzo[b,e]-thiepin maleate and related compounds” (J Med Chem, 1991)
pIC50: −log10 of the molar value. Calls of active or inactive are those of the source. No cut-off for these calls is given here.

Experiments:
Rattus norvegicus [1] = species on record: Rattus norvegicus; assay: Inhibition of calcium activation was assessed against calcium-induced constriction of potassium-depolarized rat aorta (Negative logarithm of the molar concentration); type: functional, organism-based; conditions: read-out: pA2 (converted)
Rattus norvegicus [2] = assay: Preventive effect of compound was measured on methacholine-induced ST elevation in anesthetized rats at 0.3 mg/kg iv dose with test compound (0-90 min); type: functional
Method in brief: (§1)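 Male Sprague-Dawley rats (~500 g), pentobarbital 60 mg/kg ip. Methacholine 8 μg/kg bolus via carotid cannula near aortic valve into coronary ostia, before, at 0.5 min and every 5 min after iv compound (femoral vein; vehicle 5% ethanol in saline). Lead II ECG ST amplitude; mean ± SE, n=5; paired Student's t-test.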

Rattus norvegicus [3] = assay: Preventive effect of compound was measured on vasopressin-induced ST depression rats at 10 mg/kg po dose after 3h of administration; -=No significance; type: functional, organism-based; set-up: dose 10 mg/kg
Method in brief: (§2)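 Male Donryu rats (150-220 g), pentobarbital 60 mg/kg ip. Compound in 0.5% tragacanth given orally; vasopressin 0.2 IU/kg iv via femoral vein cannula. Lead II ECG ST depression measured every 30 s for 5 min after vasopressin. 10-20 experiments; + means p < 0.05 vs control, - not significant.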

Rattus norvegicus [4] = species on record: Rattus norvegicus; assay: Inhibitory effect of compound on calcium influx by high potassium in isolated rat aorta; type: functional
Method in brief: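 Rat aortic strips; compound present 30 min before and during 45Ca incubation under high potassium. Strips then washed 60 min at 4 °C in La-substituted solution (73.8 mM LaCl3, 5.5 mM glucose, 24 mM Tris), dissolved in toluene at 40 °C, counted by liquid scintillation; expressed as apparent tissue 45Ca content (mmol/kg wet wt).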

Rattus norvegicus [5] = assay: Preventive effect of compound was measured on methacholine-induced ST elevation in anesthetized rats at 1 mg/kg iv dose without test compound; type: functional; method in brief: as §1
Rattus norvegicus [6] = assay: Preventive effect of compound was measured on vasopressin-induced ST depression rats at 30 mg/kg po dose after 7 hr of administration; -=No significance; type: functional, organism-based; set-up: dose 30 mg/kg; method in brief: as §2
Rattus norvegicus [7] = assay: Preventive effect of compound was measured on vasopressin-induced ST depression rats at 10 mg/kg po dose after 1 hr of administration; +=Differ from control value; type: functional, organism-based; set-up: dose 10 mg/kg; method in brief: as §2
Rattus norvegicus [8] = assay: Preventive effect of compound was measured on vasopressin-induced ST depression rats at 30 mg/kg po dose after 3h of administration; +=Differ from control value; type: functional, organism-based; set-up: dose 30 mg/kg; method in brief: as §2
Rattus norvegicus [9] = assay: Preventive effect of compound was measured on vasopressin-induced ST depression rats at 30 mg/kg po dose after 1 hr of administration; +=Differ from control value; type: functional, organism-based; set-up: dose 30 mg/kg; method in brief: as §2
Rattus norvegicus [10] = assay: Preventive effect of compound was measured on methacholine-induced ST elevation in anesthetized rats at 1 mg/kg iv dose with test compound (0-90 min); type: functional; method in brief: as §1
Rattus norvegicus [11] = assay: Preventive effect of compound was measured on vasopressin-induced ST depression rats at 10 mg/kg po dose after 2 hr of administration; +=Differ from control value; type: functional, organism-based; set-up: dose 10 mg/kg; method in brief: as §2
Rattus norvegicus [12] = assay: Preventive effect of compound was measured on methacholine-induced ST elevation in anesthetized rats at 0.1 mg/kg iv dose with test compound (0-90 min); type: functional; method in brief: as §1
Rattus norvegicus [13] = assay: Preventive effect of compound was measured on methacholine-induced ST elevation in anesthetized rats at 0.1 mg/kg iv dose without test compound; type: functional; method in brief: as §1
Rattus norvegicus [14] = assay: Preventive effect of compound was measured on vasopressin-induced ST depression rats at 3 mg/kg po dose after 1 hr of administration; -=No significance; type: functional, organism-based; set-up: dose 3 mg/kg; method in brief: as §2
Rattus norvegicus [15] = species on record: Rattus norvegicus; assay: inhibitory effect of compound on contraction induced by high potassium in isolated rat aorta; type: functional
Method in brief: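 Isolated rat aortic strips contracted with high potassium; compound added 30 min before measurement.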

Rattus norvegicus [16] = species on record: Rattus norvegicus; assay: Inhibitory effect of compound on contraction induced by high potassium in isolated rat aorta; type: functional
Method in brief: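 Std-Wistar rat thoracic aorta spiral strips (3–4 mm × ~30 mm) under 1.0 g tension in Krebs-bicarbonate, 95% O2/5% CO2, 37 °C, depolarized; isometric contraction to Ca2+ recorded.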

Rattus norvegicus [17] = assay: Preventive effect of compound was measured on methacholine-induced ST elevation in anesthetized rats at 0.3 mg/kg iv dose without test compound; type: functional; method in brief: as §1
Rattus norvegicus [18] = assay: Preventive effect of compound was measured on vasopressin-induced ST depression rats at 3 mg/kg po dose after 1 hr of administration; +=Differ from control value; type: functional, organism-based; set-up: dose 3 mg/kg; method in brief: as §2
Rattus norvegicus [19] = assay: Preventive effect of compound was measured on vasopressin-induced ST depression rats at 30 mg/kg po dose after 7 hr of administration; +=Differ from control value; type: functional, organism-based; set-up: dose 30 mg/kg; method in brief: as §2
Rattus norvegicus [20] = assay: Preventive effect of compound was measured on vasopressin-induced ST depression rats at 10 mg/kg po dose after 3h of administration; +=Differ from control value; type: functional, organism-based; set-up: dose 10 mg/kg; method in brief: as §2

SMILES	Kb (Rattus norvegicus [1]) [nM]	also measured
COc1ccc(CCN(C)CCCC(C#N)(c2ccc(OC)c(OC)c2)C(C)C)cc1OC (stereo not drawn)	6.92	
O=C(CCCN1CCN(c2ccc(F)cc2)CC1)NC1c2ccccc2Sc2ccccc21	10.5	
COc1ccc([C@@H]2Sc3ccccc3N(CCN(C)C)C(=O)[C@@H]2OC(C)=O)cc1 [DILTIAZEM]		Activity (Rattus norvegicus [2]): 0.059 delta mV; Activity (Rattus norvegicus [3]): inactive; pIC50 (Rattus norvegicus [4]): 6.45; Activity (Rattus norvegicus [5]): 0.223 delta mV; Activity (Rattus norvegicus [6]): inactive; Activity (Rattus norvegicus [7]): Active; Activity (Rattus norvegicus [8]): Active; Activity (Rattus norvegicus [9]): Active; Activity (Rattus norvegicus [10]): 0.091 delta mV; Activity (Rattus norvegicus [11]): Active; Activity (Rattus norvegicus [12]): 0.148 delta mV; Activity (Rattus norvegicus [13]): 0.227 delta mV; Activity (Rattus norvegicus [14]): inactive; pIC50 (Rattus norvegicus [15]): 6.69
O=C(CCCN1CCN(c2ccccc2)CC1)NC1c2ccccc2C=Cc2ccccc21	3.72	
O=C(CCCN1CCN(C(=O)c2ccccc2)CC1)NC1c2ccccc2CSc2ccccc21 (stereo not drawn)	36.3	
O=C(CCCN1CCN(CCCc2ccccc2)CC1)NC1c2ccccc2CSc2ccccc21 (stereo not drawn)	12.3	
O=C(CCCN1CCN(C(=O)c2ccccc2)CC1)NC1c2ccccc2C=Cc2ccccc21	20.9	
COc1cccc(N2CCN(CCCC(=O)NC3c4ccccc4C=Cc4ccccc43)CC2)c1	5.37	
O=C(CCCCN1CCN(c2ccc(F)cc2)CC1)NC1c2ccccc2CSc2ccccc21 (stereo not drawn)	3.47	
COC(=O)C1=C(C)NC(C)=C(C(=O)OC)C1c1ccccc1[N+](=O)[O-] [NIFEDIPINE]		pIC50 (Rattus norvegicus [16]): 8.70; pIC50 (Rattus norvegicus [4]): 8.40
O=C(CCCN1CCN(C/C=C/c2ccccc2)CC1)NC1c2ccccc2C=Cc2ccccc21	30.9	
O=C(CCCN1CCN(c2ccccc2)CC1)NC1c2ccccc2CSc2ccccc21 (stereo not drawn)	1.74	
COc1ccc(N2CCN(CCCC(=O)NC3c4ccccc4C=Cc4ccccc43)CC2)cc1OC	5.01	
O=C(CCCN1CCN(c2ccccc2F)CC1)NC1c2ccccc2C=Cc2ccccc21	3.47	
O=C(CCCN1CCN(c2ccc(F)cc2)CC1)NC1c2ccccc2COc2ccccc21 (stereo not drawn)	33.1	
O=C(CCCN1CCN(c2ccccc2F)CC1)NC1c2ccccc2CSc2ccccc21 (stereo not drawn)	3.24	
O=C(CCCN1CCN(c2ccc([N+](=O)[O-])cc2)CC1)NC1c2ccccc2CSc2ccccc21 (stereo not drawn)	7.94	
O=C(CCCN1CCN(c2ccc(F)cc2)CC1)NC1c2ccccc2C=Cc2ccccc21.O=C(O)/C=C\C(=O)O	1.05	Activity (Rattus norvegicus [2]): 0.042 delta mV; Activity (Rattus norvegicus [5]): 0.224 delta mV; Activity (Rattus norvegicus [17]): 0.188 delta mV; Activity (Rattus norvegicus [10]): 0.083 delta mV; Activity (Rattus norvegicus [13]): 0.165 delta mV

SMILES	Kb (Rattus norvegicus [1]) [nM]	also measured
O=C(CCCCN1CCN(c2ccc(F)cc2)CC1)NC1c2ccccc2C=Cc2ccccc21	4.47	
O=C(CCCN1CCN(Cc2ccccc2)CC1)NC1c2ccccc2CSc2ccccc21 (stereo not drawn)	2.88	
O=C(CCCN1CCN(c2ccc(C(F)(F)F)cc2)CC1)NC1c2ccccc2C=Cc2ccccc21	2.09	
O=C(CCN1CCN(c2ccc(F)cc2)CC1)NC1c2ccccc2C=Cc2ccccc21	2.75	
O=C(CCCN1CCN(c2ccc(F)cc2)CC1)NC1c2ccccc2CSc2ccccc21.O=C(O)/C=C\C(=O)O (stereo not drawn) [MONATEPIL MALEATE]	1.95	Activity (Rattus norvegicus [2]): 0.093 delta mV; pIC50 (Rattus norvegicus [4]): 7.80; Activity (Rattus norvegicus [5]): 0.241 delta mV; Activity (Rattus norvegicus [7]): Differ from control value; Activity (Rattus norvegicus [17]): 0.203 delta mV; Activity (Rattus norvegicus [18]): Differ from control value; Activity (Rattus norvegicus [9]): Differ from control value; Activity (Rattus norvegicus [19]): Differ from control value; Activity (Rattus norvegicus [10]): 0.088 delta mV; Activity (Rattus norvegicus [11]): Differ from control value; Activity (Rattus norvegicus [13]): 0.198 delta mV; Activity (Rattus norvegicus [20]): Differ from control value; pIC50 (Rattus norvegicus [15]): 7.68
O=C(CCCN1CCN(c2ccc(F)cc2)CC1)NC1c2ccccc2CCc2ccccc21	9.33	
O=C(CCCN1CCN(S(=O)(=O)Oc2ccccc2)CC1)NC1c2ccccc2CSc2ccccc21 (stereo not drawn)	10.5	
O=C(CCCN1CCN(c2ccc(Cl)cc2)CC1)NC1c2ccccc2CSc2ccccc21 (stereo not drawn)	2.82	
O=C(CCCN1CCN(c2ccc(F)cc2)CC1)NC1c2ccccc2-c2ccccc21	69.2	
O=C(CCCN1CCN(c2ccc(F)cc2)CC1)NC1c2ccccc2Oc2ccccc21	69.2	
O=C(CCCN1CCN(CCc2ccccc2)CC1)NC1c2ccccc2C=Cc2ccccc21	8.91	
Cc1ccc(N2CCN(CCCC(=O)NC3c4ccccc4CSc4ccccc43)CC2)cc1 (stereo not drawn)	3.31	
O=C(CCN1CCN(c2ccc(F)cc2)CC1)NC1c2ccccc2CSc2ccccc21 (stereo not drawn)	2.82	
COc1ccc(N2CCN(CCCC(=O)NC3c4ccccc4CSc4ccccc43)CC2)cc1 (stereo not drawn)	3.39	
O=C(CCCN1CCN(CC(=O)c2ccccc2)CC1)NC1c2ccccc2CSc2ccccc21 (stereo not drawn)	15.5	
O=C(CCCN1CCN(C/C=C/c2ccccc2)CC1)NC1c2ccccc2CSc2ccccc21 (stereo not drawn)	7.59	
O=C(CCCN1CCN(Cc2ccccc2)CC1)NC1c2ccccc2C=Cc2ccccc21	6.03	
O=C(CCCN1CCN(C(=O)Oc2ccccc2)CC1)NC1c2ccccc2CSc2ccccc21 (stereo not drawn)	13.2	
